Published values of several laboratories.
Lines come from different studies, so protocols differ.

| SMILES | target or system | observed | technique | tested at | time | quantity | result |
| --- | --- | --- | --- | --- | --- | --- | --- |
| CC(=O)c1nn(-c2ccccc2Cl)/c(=N/N=C(\C)c2ccc(NC(=O)c3ccccc3)cc2)s1 | MCF7 | cell growth or viability | MTT | 5 µM |  | viability | 6.17% |
| O=C(Nc1ccccc1)Nc1ccc(Oc2nnc(-c3ccc(Cl)cc3)c3ccccc23)cc1 | MCF7 | cell growth or viability | MTT | 78 nM | 24 h | viability | 96.4% |
| CCOC(=O)c1nn(-c2cccc(Cl)c2)/c(=N/N=C(\C)c2ccc(NC(=O)c3ccccc3)cc2)s1 | MCF7 | cell growth or viability | MTT | 0.156 µM |  | viability | 59.2% |
| Brc1cccc(/C=N/N=C/c2cccc(Br)c2)c1 |  | DPPH scavenging |  |  |  | IC50 | 2400 µM |
| C=C(C)[C@@H]1CC[C@@H](C)C[C@H]1OCc1ccccc1 | MCF7 | cell growth or viability | MTT | 30 µM | 72 h | inhibition | 31.6% |
| CCN(CC)c1ccc(/C=N/c2ccc(F)c(Cl)c2)c(O)c1 |  | DPPH scavenging |  |  |  | IC50 | 47.6 µM |
| CC(=NNC(=O)c1ccccc1)c1ccc(Nc2nnc(-c3ccc(Cl)cc3)c3ccccc23)cc1 | MCF7 | cell growth or viability | MTT | 5 µM | 24 h | viability | 5.18% |
| COc1cccc(/C=N/N=C/c2cccc(OC)c2)c1 |  | DPPH scavenging |  |  |  | IC50 | 755 µM |
| O=C1O[C@H]([C@@H](O)CO)C(O)=C1O |  | DPPH scavenging | absorbance |  | 30 min | IC50 | 12.4 µM |
| CCN(CC)c1ccc(/C=N/c2ccc(F)cc2)c(O)c1 |  | DPPH scavenging |  |  |  | IC50 | 30.1 µM |
| Cc1c(C)c2c(c(C)c1O)CCC(C)(C(=O)O)O2 (stereo not shown) |  | DPPH scavenging |  |  |  | IC50 | 70.2 µM |
| CC(=NNC(=O)c1cccnc1)c1ccc(Nc2nnc(-c3ccc(Cl)cc3)c3ccccc23)cc1 | MCF7 | cell growth or viability | MTT | 0.625 µM |  | cell death | 50.6% |
| Nc1ccc(/C=N/N=C/c2ccc(N)cc2)cc1 |  | DPPH scavenging |  |  |  | IC50 | > 3000 µM |
| O=C(Nc1ccc(Oc2nnc(-c3ccc(Cl)cc3)c3ccccc23)cc1)c1cccc([N+](=O)[O-])c1 | MCF7 | cell growth or viability | MTT | 10 µM |  | cell death | 92% |
| Cc1cccc(/C=N/N=C/c2cccc(C)c2)c1 |  | DPPH scavenging |  |  |  | IC50 | 711 µM |
| CCOC(=O)c1nn(-c2cccc(Cl)c2)/c(=N/N=C(\C)c2ccc(NC(=O)c3ccc(Cl)cc3)cc2)s1 | MCF7 | cell growth or viability | MTT | 0.625 µM |  | viability | 3.92% |
| CC(=NNC(=O)c1ccccc1Br)c1ccc(Nc2nnc(-c3ccc(Cl)cc3)c3ccccc23)cc1 | MCF7 | cell growth or viability | MTT | 0.625 µM | 24 h | viability | 75.9% |
| FC(F)(F)c1ccc(/C=N/N=C/c2ccc(C(F)(F)F)cc2)cc1 |  | DPPH scavenging |  |  |  | IC50 | > 3000 µM |
| CC(=O)c1nn(-c2ccc(C)cc2)/c(=N/N=C(\C)c2ccc(NC(=O)c3ccccc3)cc2)s1 | MCF7 | cell growth or viability | MTT | 0.156 µM |  | viability | 9.14% |
